From ChEMBL document CHEMBL4651341, “The discovery of a novel series of compounds with single-dose efficacy against juvenile and adult Schistosoma species” (PLoS Negl Trop Dis, 2021)
Values after ≈ are worked out from the molar mass of the structure shown.

What was measured:
Schistosoma mansoni [1] = experiment: Concentration required to kill 50% of 21 day old worms 5 days after drug treatment.; type: functional, organism-based; settings: Puerto Rican, 120 h
How it was run: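 Juvenile S. mansoni (Puerto Rican strain) were perfused from CD1 mice 3 weeks post-infection and washed. They were cultured 6–8 per well in 200 µL DMEM with 2 mM glutamine, penicillin/streptomycin and 10% FCS at 37 °C, 5% CO2. Viability of individual worms was scored on day 5 after dosing (120 h).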

[2] = Mean time to peak plasma concentration in Swiss albino male mice at […] per compound (administered orally in a mixture of 5 compounds to 3 mice) assessed by LCMS/MS.; type: ADME, organism-based; settings: mouse, po
[3] = Plasma protein binding determined at 1uM by LC-MS/MS.; type: ADME, cell-free
[4] = Mean plasma concentration at 24h in Swiss albino male mice at […] per compound (administered orally in a mixture of 5 compounds to 3 mice) assessed by LCMS/MS.; type: ADME, organism-based; settings: mouse, po
[5] = Plasma protein binding determined at 10uM by LC-MS/MS.; type: ADME, cell-free
How it was run: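 Equilibrium dialysis of plasma spiked at 10 µM (0.1% DMSO) against PBS pH 7.4, 6 h at 37 °C, duplicates. Both chambers analysed by LC-MS/MS after acetonitrile precipitation. % free = buffer/plasma area ratio; recovery also calculated.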

[6] = Partition coefficient of compound between n-octanol and PBS (pH7.4); type: physicochemical; settings: octanol/water, pH 7.4
How it was run: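 Shake-flask method using octanol and PBS pH 7.4, each pre-saturated with the other. Compound was shaken 2 h at 850 rpm, 25 °C, then the phases were separated by centrifugation and both layers diluted and analysed by LC-MS/MS. LogD = log(octanol AUC × relative dilution / buffer AUC).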

[7] = Mean volume of distribution at steady state in Swiss albino male mice at 1 mg/kg per compound (administered iv in a mixture of 5 compounds to 3 mice) assessed by LCMS/MS.; type: ADME, organism-based; settings: mouse, in vivo, read-out: Volume
How it was run: (§1)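 Male Swiss albino mice (~30 g), 3 per experiment, mostly dosed as mixtures of 5 compounds iv via the lateral tail vein. Vehicle: 10% DMSO/90% 50 mM Na2HPO4 with 0.5% Tween-80. Plasma stored at −20 °C and quantified by LC-MS after acetonitrile precipitation.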

[8] = Mean half-life in Swiss albino male mice at 1 mg/kg per compound (administered iv in a mixture of 5 compounds to 3 mice) assessed by LCMS/MS.; type: ADME, organism-based; settings: mouse, in vivo; how it was run: as §1
[9] = Mean oral bioavailability in Swiss albino male mice at […] per compound (administered in a mixture of 5 compounds to 3 mice) assessed by LCMS/MS.; further: dose 2.5 mg/kg; type: ADME, organism-based; settings: male, Swiss albino, mouse, in vivo, read-out: Bioavailability
Schistosoma mansoni [10] = experiment: Concentration required to kill 50% of 42 day old worms 5 days after drug treatment.; type: functional, organism-based; settings: Puerto Rican, 120 h
How it was run: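 Adult S. mansoni were perfused from CD1 mice 6 weeks post-infection and washed. They were cultured 3 pairs per well in 1 mL DMEM with 2 mM glutamine, penicillin/streptomycin and 10% FCS […] at 37 °C, 5% CO2. Viability of individual worms was scored on day 5 (120 h).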

[11] = Mean plasma concentration at 4h in Swiss albino male mice at […] per compound (administered orally in a mixture of 5 compounds to 3 mice) assessed by LCMS/MS.; type: ADME, organism-based; settings: mouse, po
[12] = Solubility at 25 degC of compound (diluted from DMSO) in PBS at pH 7.4 determined after 24h (1h sonication, 22h shaking, 1h sonication) by LCMS/MS; type: physicochemical
[13] = Mean AUC inf in Swiss albino male mice at 1 mg/kg per compound (administered iv in a mixture of 5 compounds to 3 mice) assessed by LCMS/MS.; type: ADME, organism-based; settings: male, Swiss albino, mouse, in vivo
How it was run: as §1, with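 “Tween-80. Blood sampled at 5, 15, 30 min and 1, 2, 4, 8, 24 h.” for “Tween-80.”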

[14] = Mean observed clearance in Swiss albino male mice at 1 mg/kg per compound (administered iv in a mixture of 5 compounds to 3 mice) assessed by LCMS/MS.; type: ADME, organism-based; settings: male, Swiss albino, mouse, in vivo, read-out: Clearance (converted)
How it was run: as §1, with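 “Tween-80. Blood sampled at 5, 15, 30 min and 1, 2, 4, 8, 24 h.” for “Tween-80.”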

[15] = Percentage of parent compound remaining after incubation for 30 minutes with cyropreserved mouse hepatocytes at a concentration of 1uM compound and […], determined by LCMS; type: ADME, tissue-based, Hepatocyte; settings: cryopreserved mouse hepatocytes, read-out: Stability
How it was run: (§2)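 Compound was incubated at 1 µM final (2 µM working solution mixed 1:1 with hepatocyte suspension) in supplemented KHB pH 7.4. Conditions: 37 °C, 5% CO2, gentle mixing, duplicates. Reaction quenched with ice-cold acetonitrile containing standard; analysed by LC-MS/MS. % remaining = AUC at t / AUC at T0.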

[16] = Percentage of parent compound remaining after incubation for 30 minutes with cyropreserved human hepatocytes at a concentration of 1uM compound and 1 million cells/uL, determined by LCMS/MS; type: ADME, tissue-based, Hepatocyte; settings: cryopreserved human hepatocytes, read-out: Stability; how it was run: as §2
[17] = Concentration required to kill 50% HepG2 cells as detected by MTT staining; type: toxicity, cell-based; settings: homo sapiens, read-out: TC50 (the source's name)
[18] = Concentration required to kill 50% MRC-5 cells as detected by Alamar blue staining; type: toxicity, cell-based, MRC5; settings: homo sapiens, read-out: TC50 (the source's name)
Schistosoma haematobium = experiment: Concentration required to kill 50% of 84 day old worms 5 days after drug treatment.; type: functional, organism-based; settings: Egyptian, 120 h
[19] = Percentage of parent compound remaining after incubation for 90 minutes with cyropreserved mouse hepatocytes at a concentration of 1uM compound and […], determined by LCMS; type: ADME, tissue-based, Hepatocyte; settings: cryopreserved mouse hepatocytes, read-out: Stability; how it was run: as §2
[20] = Percentage of parent compound remaining after incubation for 90 minutes with cyropreserved human hepatocytes at a concentration of 1uM compound and 1 million cells/uL, determined by LCMS/MS; type: ADME, tissue-based, Hepatocyte; settings: cryopreserved human hepatocytes, read-out: Stability; how it was run: as §2

Row | SMILES | EC50 (Schistosoma mansoni [1]) [nM] | Tmax [2] [min] | Binding ([3]; mouse) [%] | concentration at 24 h [4] [ng/mL] | Binding ([5]; mouse) [%] | Lipophilicity [6] | Vd [7] [L/kg] | half-life [8] [min] | bioavailability [9] [%] | EC50 (Schistosoma mansoni [10]) [nM] | concentration at 4 h [11] [ng/mL] | solubility kinetic at 24 h [12] [µM] | AUC(0-inf) [13] [ng·h/mL] | clearance [14] [mL/min/kg] | remaining at 0.5 h, 1 µM [15] [%] | CC50 [17] [nM] | remaining at 1.5 h, 1 µM [19] [%] | remaining at 1.5 h, 1 µM [20] [%] | also measured
1 | Oc1ccc(-c2c(C(F)(F)F)nc3cnc(-c4cccc(C(F)(F)F)c4)cn23)c(F)c1 | < 443 | 15 | 100 | 1.9 | 99.965 | 4.84 = | 9.55 | 268 | 58.4 | < 48.8 | 43.9 | 17.1 (≈ 7.55 µg/mL) | 203 | 41.2 | 58.7 | – | – | – | –
2 | CC(C)c1nn2cnc(-c3cccc(C(F)(F)F)c3)cc2c1-c1c(F)cc(O)cc1F | < 12.2 | 15 | – | 0.1 | 100 | 5.11 = | 3.67 | 95.4 | 14.5 | 21.9 | 12.5 | 91.9 (≈ 39.8 µg/mL) | 195 | 42.8 | 95.9 | 8400 | – | – | Binding ([5]; human): 100%; remaining at 0.5 h, 1 µM [16]: 68.4%
3 | Oc1ccc(-c2cnc3cnc(-c4cccc(C(F)(F)F)c4)cn23)c(F)c1 | 2120 | 15 | 99.76 | 0.1 | – | 4.95 = | 1.33 | 10.3 | – | 2320 | 0.1 | 2 (≈ 0.747 µg/mL) | 49.9 | 168 | 32.9 | – | – | – | Binding ([3]; human): 99.88%; CC50 [18]: > 38300 nM; remaining at 0.5 h, 1 µM [16]: 31%
4 | CCc1nc2cnc(-c3cccc(C(F)(F)F)c3)cn2c1-c1ccc(O)cc1F | 85.9 | 15 | – | 0.1 | 99.87 | 3.76 = | 2.17 | 33.6 | 7.35 | < 140 | 4.15 | 17.5 (≈ 7.02 µg/mL) | 144 | 58.2 | 39 | 18700 | – | – | EC50 (Schistosoma haematobium): 151 nM; CC50 [18]: 17500 nM
5 | Oc1cc(F)c(-c2c(C3CC3)nc3cnc(-c4ccc(F)c(S(F)(F)(F)(F)F)c4)cn23)c(F)c1 | 10.4 | – | – | – | – | – | – | – | – | 5.78 | – | 41.1 (≈ 20.9 µg/mL) | – | – | – | 10100 | 84.9 | 40.2 | –
6 | Fc1c(-c2c(C(F)(F)F)nc3cnc(-c4cccc(OC(F)(F)F)c4)cn23)ccc2[nH]ncc12 | 23.4 | 40 | – | 8.87 | – | – | 5.68 | 348 | 114 | 20.6 | 182 | – | 433 | 19.3 | – | 9710 | 88.7 | 54 | –
7 | COc1cc(-c2c(C(C)C)nc3cnc(-c4cccc(C(F)(F)F)c4)cn23)cc2cn[nH]c12 | 527 | 30 | 100 | 10.5 | 99.95 | 5.49 = | 6.81 | 446 | 84.8 | 428 | 130 | 0.643 (≈ 0.29 µg/mL) | 490 | 17 | 68 | – | – | – | EC50 (Schistosoma haematobium): 149 nM
8 | Fc1ccc(-c2cn3c(-c4ccc5[nH]ncc5c4F)c(C4CC4)nc3cn2)cc1S(F)(F)(F)(F)F | 29.5 | – | – | – | – | – | – | – | – | 17.3 | – | 0.823 (≈ 0.423 µg/mL) | – | – | – | 14800 | 88.6 | 101 | –
